Most compounds without a hit are left out; they make up all but 3.5% or so of the library.
MrgX1 agonist: activates human MrgX1 receptor signaling | Q96LB2 | MrgX1-HEK293 cells, Fluo-4 calcium fluorescence, agonist mode; stronger effect = higher value | B-score at 10 µM | 310,000 tested, 0.44% active;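 active = calcium response B-score plate-corrected fluorescence ratio at least 3 library SD, with starting fluorescence B-score inside 5 SD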
Target sequence (Q96LB2 whole entry, looked up): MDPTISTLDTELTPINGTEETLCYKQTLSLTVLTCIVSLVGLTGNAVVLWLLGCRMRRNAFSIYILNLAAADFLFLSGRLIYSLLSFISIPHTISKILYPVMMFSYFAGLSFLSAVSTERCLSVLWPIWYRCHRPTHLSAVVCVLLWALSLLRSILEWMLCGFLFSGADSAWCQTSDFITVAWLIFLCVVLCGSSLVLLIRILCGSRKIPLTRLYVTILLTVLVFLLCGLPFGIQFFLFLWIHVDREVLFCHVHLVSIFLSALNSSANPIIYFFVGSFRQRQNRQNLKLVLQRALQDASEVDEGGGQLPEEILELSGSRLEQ
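Material – MrgX1-expressing HEK293 cells · Input – 15,000 cells seeded per well · Dosing – compound as first of three additions · Times – overnight seeding, then 1 h dark dye loading · Measured by – kinetic Fluo-4 NW fluorescence of intracellular calcium · Read-out – B-scored fluorescence response ratio · Benchmarks – positive and negative control wells on each plate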
MrgX1 PAM: human MrgX1 positive allosteric modulation, primary screen | Q96LB2 | MrgX1-HEK293, Fluo-4 calcium flux, FDSS; stronger effect = higher value | B-score at 10 µM | 310,000 tested, 0.63% active | AID 588675;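 active = plate-corrected calcium response at least 3 library SD above typical, normal starting fluorescence, not activating the receptor alone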;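 note: compound read alongside a low EC10 to EC30 dose of BAM8-22 agonist; peak minus trough fluorescence over baseline measured at the second addition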
RGS4 pot: RGS4 potentiation or activation. AID 463111. B-score at 10 µM. 310,000 tested, 0.92% active. HEK293 M3R/inducible RGS4, carbachol calcium flux Fluo4; stronger effect = lower value;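 active = B-score of the integrated calcium signal more than 4 SD below the library mean, with starting fluorescence not abnormally high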;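 note: negative B-score means reduced calcium response which marks RGS4 activation or potentiation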
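Material: M3R-expressing HEK293 line, RGS4 induced by doxycycline | Schedule: Overnight RGS4 induction, 30 min dye load 37 °C, 20 min compound RT | Measured by: Fluo4 fluorescence kinetic imaging of calcium | Read-out: Integrated calcium ratio converted to B score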
RGS4 block: human RGS4 inhibition; P49798; HEK293 M3R/RGS4 inducible, Fluo-4 calcium flux; stronger effect = higher value; triggered by carbachol at its EC20; B-score at 10 µM; 310,000 tested, 0.45% active;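 active = B-score, a plate-corrected calcium signal, over three deviations above library mean, with baseline fluorescence within five deviations of library mean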;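 note: RGS4 expression induced by doxycycline in cells with stable M3 receptor; B-score is computed from the integrated fluorescence ratio over baseline after carbachol; higher B-score means a larger calcium signal and so more RGS4 inhibition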
Target sequence (P49798 whole entry, looked up): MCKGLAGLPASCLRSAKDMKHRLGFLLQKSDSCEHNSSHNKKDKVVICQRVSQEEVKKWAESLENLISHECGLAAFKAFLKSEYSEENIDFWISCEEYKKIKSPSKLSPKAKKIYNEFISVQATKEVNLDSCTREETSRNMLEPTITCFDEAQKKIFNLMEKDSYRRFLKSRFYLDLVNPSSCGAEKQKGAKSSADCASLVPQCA
MrgX1 antagonist: human MrgX1 receptor antagonism, primary screen | MRGX1-HEK293 calcium flux, Fluo-4, BAM8-22 antagonism; stronger effect = lower value | B-score at 10 µM | 310,000 tested, 1.3% active;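 active = calcium-response B-score plate-corrected more than 3 library SD below zero, starting fluorescence within 5 deviations, no agonist response on first addition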;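 note: peak minus trough fluorescence over baseline after final BAM8-22 challenge near maximal dose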
RGS4 inh valid: validation of RGS4 inhibitors; shares compounds with RGS4 block; HEK293 M3R/RGS4, carbachol calcium Fluo-4 fluorescence; carbachol added at its EC20; 0 = buffer wells, 100 = carbachol control; calcium response, % at 10 µM; 1,700 tested, 65% active; AID 492999;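 active = duplicate-averaged calcium response above the buffer-only control mean plus 5 SD of those controls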;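 note: integrated fluorescence ratio F max minus min over baseline F0; higher response in RGS4-induced cells means RGS4 inhibition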
M3R Ca ctr: checks RGS4 inhibitor effects in non-induced HEK293 M3R cells. carbachol calcium Fluo-4; submaximal (EC20) carbachol stimulus; buffer wells 0%, carbachol control wells 100%. activity (percent), % at 10 µM. AID 493000. 1,900 tested, 20% active. shares compounds with RGS4 block; call rule not given here;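 note: RGS4 induction absent so cells express M3R without RGS4; higher means more calcium signal and flags a non-specific hit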
M3R basal Ca ctr: second RGS4 inhibitor counter-screen in uninduced cells lacking carbachol; HEK293 M3R/RGS4 non-induced, Fluo-4 calcium, no carbachol; normalised: buffer wells 0%, carbachol wells 100%; shares compounds with RGS4 block; 1,900 tested, 22% active; calcium response (agonist-mode artifact), % at 10 µM; AID 493001;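 active = duplicate-averaged calcium rise in uninduced cells above buffer wells' mean plus 5 SD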
* = called active by the depositor; i = inactive; x = not tested or not shown.

SMILES	MrgX1 agonist	MrgX1 PAM	RGS4 pot	RGS4 block	MrgX1 antagonist	RGS4 inh valid	M3R Ca ctr	M3R basal Ca ctr
N#C/C(=C\c1ccc([N+](=O)[O-])cc1)c1nc(C2CC2)cs1	i	i	i	13*	i	i	i	56%*
COc1ccc(N2CC(C(=O)N/N=C/c3cc([N+](=O)[O-])ccc3O)CC2=O)cc1 (stereo not drawn)	i	i	i	5*	i	5.0%*	i	i
Cc1cc(C)nc(S/C=C/C(=O)c2ccccc2F)n1	i	i	i	5.8*	i	5.0%*	i	i
O=C(c1cc2n(n1)C(C(F)(F)F)CC(c1ccco1)N2)N1CCc2ccccc2C1 (stereo not drawn)	i	i	i	5.2*	i	8.0%*	i	28%*
Cc1ccc2[nH]c(=O)c3cc(C(=O)N(C)C4CCCCC4)sc3c2c1	i	i	i	i	i	x	x	x
CCN(c1ccc(OC)cc1)S(=O)(=O)c1cc(-c2cc(C)no2)ccc1C(C)C	i	i	i	i	i	x	x	x
Nc1nc(Nc2ccccc2)nc(C(F)(F)F)n1	i	i	i	i	i	x	x	x
CCOc1ccc(CCNC(=O)COC(=O)c2ccc3c(c2)OCCO3)cc1OCC	i	i	i	i	i	x	x	x
Cc1cc(S(=O)(=O)Nc2ccc(C(=O)NCCCN3CCCC3=O)cc2)ccc1F	i	i	i	i	i	x	x	x
COc1cccc(C2CC(c3c(-c4ccccc4)c4cc(Cl)ccc4[nH]c3=O)=NN2S(C)(=O)=O)c1OC (stereo not drawn)	i	i	i	5.2*	i	9.0%*	i	80%*
CCCCn1c(NC(C)CC)nc2c1c(=O)[nH]c(=O)n2C (stereo not drawn)	i	i	i	4.7*	i	9.5%*	i	i
O=C(CSc1cccc[n+]1[O-])Nc1cc2c(cc1Cl)C(=O)c1ccccc1C2=O	i	i	i	12*	i	65%*	i	i
CN(C)S(=O)(=O)c1ccc(NC=O)cc1	i	i	i	i	i	x	x	x
COc1cccc(/C=C2/C(=O)NN(c3ccccc3)C2=O)c1	i	i	i	7.5*	i	i	i	8.0%*
CCOc1ccc(N(CC(=O)Nc2cc(C)ccc2C)S(=O)(=O)c2c(C)[nH]c(=O)[nH]c2=O)cc1	i	i	i	i	i	x	x	x
COCCNC(=O)c1cn(Cc2c(F)cccc2Cl)nn1	i	i	i	i	i	x	i	i
CC(=O)NC(=S)Nc1ccc(S(=O)(=O)N(C)Cc2ccccc2)cc1	i	i	i	i	i	x	x	x
CC(C)(C)c1cccc(/C=N/O)c1O	i	i	i	11*	i	24%*	44%*	i
Cc1ccc(-n2ccc(=O)c(C(=O)Nc3ccc(S(=O)(=O)Nc4onc(C)c4C)cc3)n2)cc1	i	i	i	i	i	x	i	i
O=C(O)CC(CC(=O)N1CCN(C(=O)c2ccco2)CC1)c1ccccc1 (stereo not drawn)	i	i	i	i	i	x	x	x
COc1ccccc1-c1c(-c2ccc(OCC(=O)NN)cc2O)n[nH]c1C(F)(F)F	i	i	i	i	i	x	i	i
CC(=O)c1ccc(N2C(=O)C3C(C2=O)C(C(=O)c2ccc(Cl)cc2)N2CCCC32)cc1 (stereo not drawn)	x	x	i	i	x	x	x	x
CC(=O)/C=C/n1c(=S)oc2ccccc21	i	i	i	10*	i	21%*	i	7.0%*
CCn1ncc(/C=C/C(=O)NCc2cnn(C)c2C)c1C	i	i	i	i	i	x	x	x
C(=C\n1nnc2ccccc21)/c1ccccn1	i	i	i	i	i	x	x	x
SMILES	MrgX1 agonist	MrgX1 PAM	RGS4 pot	RGS4 block	MrgX1 antagonist	RGS4 inh valid	M3R Ca ctr	M3R basal Ca ctr
CCOC(=O)c1sc(NC(=O)CSc2nnnn2-c2ccccc2)nc1C	i	i	i	i	i	x	x	x
O=C(CN1CCN(C(=O)C2CCCO2)CC1)Nc1ccc(Cl)c(Cl)c1 (stereo not drawn)	i	i	i	i	i	x	x	x
Cc1ccc2cc(CN(Cc3ccc4c(c3)OCO4)Cc3nnnn3Cc3ccco3)c(=O)[nH]c2c1	i	i	i	i	i	i	i	8.5%*
CC(C)CCN1C(Nc2ccccc2)=NC[C@@H]1CC(C)C	i	i	i	i	i	x	x	x
CN(Cc1nc(-c2ccc3c(c2)OCO3)no1)CC1(N2CCOCC2)CCCCC1	i	i	i	i	i	x	x	x
Cc1c(C(=O)Oc2cccc3cccnc23)cccc1[N+](=O)[O-]	i	i	i	10*	i	56%*	i	i
C=CCn1c(-c2ccc(OC)c(OC)c2)n[nH]c1=S	i	i	i	i	i	x	x	x
Cc1ccc(-c2csc(=Nc3cccnc3)n2CCCN2CCCC2=O)cc1C	i	i	i	i	i	x	x	x
COC(=O)/C=C/S(=O)(=O)c1ccc(NC(C)=O)cc1	i	i	i	6*	i	54%*	38%*	13%*
O=C(c1cccc(C(F)(F)F)c1)C1CCCN(C(=O)/C=C/c2cnc[nH]2)C1 (stereo not drawn)	i	i	i	i	i	x	x	x
COc1ccc2c(c1OC)C(=O)OC2Nc1nc(-c2ccc([N+](=O)[O-])cc2)cs1 (stereo not drawn)	i	i	i	i	i	i	i	i
Cc1csc2nc(O)c(C(=O)NC3CCCCC3C)c(=O)n12 (stereo not drawn)	i	i	i	i	i	x	x	x
CCOC(=O)[C@@H]1[C@H]2COc3ccc(Br)cc3[C@@H]2N2C(=O)N(c3cccc(Cl)c3)C(=O)[C@]12C	i	i	i	i	i	i	i	i
CCOC(=O)c1c(C)oc2c1cc(NS(=O)(=O)c1ccc(C(=O)O)cc1)c1ccccc12	i	i	i	i	i	x	i	i
O=C(/C=C/c1ccccc1)/C=C/c1ccccc1	i	i	i	6.3*	i	27%*	38%*	i
Oc1c(Cl)cc(Cl)cc1CNn1cnnc1	i	i	i	i	i	x	x	x
CCCC(C)NC(=O)c1ccc(F)cc1 (stereo not drawn)	i	i	i	i	i	x	x	x
